Experimental data: ChEMBL document CHEMBL4184151, “In-cell production of a genetically-encoded library based on the θ-defensin RTD-1 using a bacterial expression system” (Bioorg Med Chem, 2018)
Residues, ends and D or L forms follow the SMILES beside them.

Legend:
[1] = molecular target: T1, Lethal factor (Bacillus anthracis, UniProt P15917); test: Inhibition of Bacillus anthracis lethal factor protease using substrate containing CyPet and YPet linked by RRKKVYPYPMEGTIA sequence preincubated for 30 mins followed by substrate addition measured every 2 mins for 3 hrs by FRET assay
T1 sequence (P15917 whole entry): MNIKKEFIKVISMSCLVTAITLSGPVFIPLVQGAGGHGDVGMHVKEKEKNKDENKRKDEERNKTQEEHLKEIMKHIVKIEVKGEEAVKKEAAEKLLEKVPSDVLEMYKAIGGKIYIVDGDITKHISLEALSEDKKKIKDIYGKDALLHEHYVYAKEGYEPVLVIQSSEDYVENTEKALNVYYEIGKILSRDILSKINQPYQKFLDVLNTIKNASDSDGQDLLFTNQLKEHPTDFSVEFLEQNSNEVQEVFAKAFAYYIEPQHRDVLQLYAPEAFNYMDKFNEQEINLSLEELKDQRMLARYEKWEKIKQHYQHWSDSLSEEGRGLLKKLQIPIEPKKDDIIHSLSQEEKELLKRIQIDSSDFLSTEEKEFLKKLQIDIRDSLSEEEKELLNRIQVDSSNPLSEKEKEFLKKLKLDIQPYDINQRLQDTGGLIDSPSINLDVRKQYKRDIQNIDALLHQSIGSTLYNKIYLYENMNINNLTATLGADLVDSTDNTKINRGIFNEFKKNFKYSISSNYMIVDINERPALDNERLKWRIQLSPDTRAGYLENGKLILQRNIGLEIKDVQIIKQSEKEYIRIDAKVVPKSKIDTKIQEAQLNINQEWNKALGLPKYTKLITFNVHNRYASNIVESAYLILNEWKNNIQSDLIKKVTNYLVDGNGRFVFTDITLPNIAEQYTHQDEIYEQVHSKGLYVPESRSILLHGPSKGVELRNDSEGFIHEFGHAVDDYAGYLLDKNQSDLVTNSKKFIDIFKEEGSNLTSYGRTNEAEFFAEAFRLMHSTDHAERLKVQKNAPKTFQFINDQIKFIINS
Summary of the method: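 Purified LF (50 nM) in pH 7.2 buffer (10 μM CaCl2, 10 μM MgCl2, 20 μM ZnCl2, 20 mM sodium phosphate, 100 mM NaCl) preincubated at room temperature with inhibitor (1 nM–10 μM). FRET substrate added to 10 nM final. Read at 405 nm excitation, 535 nm intensity ratio It/I0. Initial velocities were normalised to uninhibited LF, and IC50 came from a variable-slope log(inhibitor)–response fit.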

[2] = molecular target: T1, Lethal factor; test: Non-competitive inhibition of Bacillus anthracis lethal factor protease using substrate containing CyPet and YPet linked by RRKKVYPYPMEGTIA sequence preincubated for 30 mins followed by substrate addition measured every 2 mins for 3 hrs by FRET assay
Summary of the method: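 Ki was derived from the IC50 with the non-competitive tight-binding relation Ki = IC50 − E0/2, where E0 is the enzyme concentration (50 nM LF). The IC50 comes from the FRET assay: pH 7.2 Ca/Mg/Zn phosphate–NaCl buffer, inhibitor 1 nM–10 μM, 10 nM substrate, 405 nm excitation, 535 nm read, initial velocities fitted to a variable-slope curve.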

SMILES: CC[C@H](C)[C@H](NC(=O)[C@H](CS)NC(=O)[C@H](CCCNC(=N)N)NC(=O)[C@H](CS)NC(=O)[C@@H](NC(=O)CNC(=O)[C@H](Cc1cnc[nH]1)NC(=O)[C@H](CC(C)C)NC(=O)[C@H](CS)NC(=O)[C@H](C)NC(=O)[C@H](CS)NC(=O)[C@H](CCCNC(=N)N)NC(=O)[C@H](CS)NC(=O)[C@H](Cc1ccccc1)NC(=O)CN)C(C)C)C(=O)N[C@@H](CS)C(=O)N[C@H](C(=O)N[C@@H](CCCNC(=N)N)C(=O)O)[C@@H](C)O (H-GFCRCACLHGVCRCICTR-OH)
- IC50 [1]: 0.971 µM
- Ki [2]: 0.946 µM

SMILES: CC[C@H](C)[C@H](NC(=O)[C@H](CS)NC(=O)[C@H](Cc1c[nH]c2ccccc12)NC(=O)[C@H](CS)NC(=O)CNC(=O)[C@H](Cc1ccc(O)cc1)NC(=O)[C@H](CCCNC(=N)N)NC(=O)[C@H](CO)NC(=O)[C@H](CS)NC(=O)[C@@H]1CCCN1C(=O)[C@H](CS)NC(=O)[C@H](CCCNC(=N)N)NC(=O)[C@H](CS)NC(=O)[C@H](Cc1ccccc1)NC(=O)CN)C(=O)N[C@@H](CS)C(=O)N[C@H](C(=O)N[C@@H](CCCNC(=N)N)C(=O)O)[C@@H](C)O (H-GFCRCPCSRYGCWCICTR-OH)
- IC50 [1]: 0.971 µM
- Ki [2]: 0.946 µM

SMILES: CC[C@H](C)[C@H](NC(=O)[C@H](CS)NC(=O)[C@H](CC(=O)O)NC(=O)[C@H](CS)NC(=O)[C@H](CO)NC(=O)[C@H](CO)NC(=O)[C@H](CCCNC(=N)N)NC(=O)CNC(=O)[C@H](CS)NC(=O)[C@H](Cc1ccccc1)NC(=O)[C@H](CS)NC(=O)[C@H](CCCNC(=N)N)NC(=O)[C@H](CS)NC(=O)[C@H](Cc1ccccc1)NC(=O)CN)C(=O)N[C@@H](CS)C(=O)N[C@H](C(=O)N[C@@H](CCCNC(=N)N)C(=O)O)[C@@H](C)O (H-GFCRCFCGRSSCDCICTR-OH)
- IC50 [1]: 1.2 µM
- Ki [2]: 1.17 µM

SMILES: CC[C@H](C)[C@H](NC(=O)[C@H](CS)NC(=O)[C@H](CCCNC(=N)N)NC(=O)[C@H](CS)NC(=O)[C@@H](NC(=O)CNC(=O)[C@H](CCCNC(=N)N)NC(=O)[C@H](CCCNC(=N)N)NC(=O)[C@H](CS)NC(=O)[C@H](CC(C)C)NC(=O)[C@H](CS)NC(=O)[C@H](CCCNC(=N)N)NC(=O)[C@H](CS)NC(=O)[C@H](Cc1ccccc1)NC(=O)CN)C(C)C)C(=O)N[C@@H](CS)C(=O)N[C@H](C(=O)N[C@@H](CCCNC(=N)N)C(=O)O)[C@@H](C)O (H-GFCRCLCRRGVCRCICTR-OH)
- IC50 [1]: 0.406 µM
- Ki [2]: 0.381 µM
